{"data": "Published values pooled from the literature", "rep helicase": "Replicase polyprotein 1ab, helicase (rep, Severe acute respiratory syndrome coronavirus 2, UniProt P0DTD1)", "rep papain-like protease": "Replicase polyprotein 1ab, papain-like protease (rep, Severe acute respiratory syndrome coronavirus 2, UniProt P0DTD1)", "ADRA1A": "Alpha-1A adrenergic receptor (ADRA1A, Homo sapiens, UniProt P35348)", "MAOA": "Amine oxidase [flavin-containing] A (MAOA, Homo sapiens, UniProt P21397)", "note": "Each line is one published result; the experiments were not run side by side."}
{"SMILES": "COc1ccc2cc1Oc1ccc(cc1)C[C@H]1c3c(cc4c(c3Oc3cc5c(cc3OC)CCN(C)[C@@H]5C2)OCO4)CCN1C", "target": "rep helicase", "effect on": "enzyme activity", "action": "inhibitor", "measurement": "IC50", "result": "4.5 µM"}
{"SMILES": "CCC(C(=O)Nc1cc(NC2CCOC2)ccc1C)n1cc(Cl)cc2nc(SCc3ccc(F)cc3)nc1-2 (stereo not shown)", "target": "rep papain-like protease", "effect on": "enzyme activity", "action": "inhibitor", "measurement": "IC50", "result": "0.169 µM"}
{"SMILES": "CCCNC(=O)[C@H]1O[C@@H]1C(=O)N[C@H](C(=O)N1CCC[C@H]1C(=O)O)[C@@H](C)CC", "target": "rep papain-like protease", "effect on": "enzyme activity", "action": "inhibitor", "method": "FRET", "measurement": "IC50", "result": "170 µM"}
{"SMILES": "CSCCNc1nc(SCCC(F)(F)F)nc2c1ncn2[C@@H]1O[C@H](COP(=O)(O)OP(=O)(O)C(Cl)(Cl)P(=O)(O)O)[C@@H](O)[C@H]1O", "target": "rep helicase", "effect on": "enzyme activity", "action": "inhibitor", "measurement": "IC50", "result": "> 100 µM"}
{"SMILES": "CCC(C(=O)Nc1cc(NC2COC2)ccc1C)n1cc(F)cc2nc(SCc3ccc(F)cc3)nc1-2 (stereo not shown)", "target": "rep papain-like protease", "effect on": "enzyme activity", "action": "inhibitor", "measurement": "IC50", "result": "0.436 µM"}
{"SMILES": "COC(=O)c1cc(N(C)C(=O)c2ccn3ncc(-c4ccc(C(=O)O)cc4)c3c2)ccc1Cl", "target": "ADRA1A", "effect on": "cell-free assay", "measurement": "IC50", "result": "> 30 µM"}
{"SMILES": "Cc1cc(Nc2ncc(Cl)c(Nc3ccccc3S(=O)(=O)C(C)C)n2)c(OC(C)C)cc1C1CCNCC1", "target": "rep papain-like protease", "effect on": "enzyme activity", "action": "inhibitor", "method": "FRET", "measurement": "IC50", "result": "19.5 µM"}
{"SMILES": "C#CCN(C)CCCCCCCCOc1cccc(CN(C)c2c3c(nc4ccc(F)cc24)CCCC3)c1", "target": "MAOA", "effect on": "enzyme activity", "action": "inhibitor", "method": "fluorescence", "measurement": "IC50", "result": "61.3 µM"}
{"SMILES": "CNC(=O)c1ccc(-c2cnn3ccc(C(=O)N(C)c4ccc(Cl)c(C(=O)OC)c4)cc23)cc1", "target": "ADRA1A", "effect on": "cell-free assay", "measurement": "IC50", "result": "> 30 µM"}
{"SMILES": "C#CCN(C)CCOc1cccc(CN(C)c2c3c(nc4ccccc24)CCCC3)c1", "target": "MAOA", "effect on": "enzyme activity", "action": "inhibitor", "method": "fluorescence", "measurement": "IC50", "result": "10.3 µM"}
{"SMILES": "Brc1ccc2c(c1)C(c1ccccn1)=NCc1c(-c3cnco3)ncn1-2", "target": "Translocator protein (Tspo, Rattus norvegicus, UniProt P16257)", "effect on": "ligand displacement", "method": "radioligand", "measurement": "Ki", "result": "0.331 µM"}
{"SMILES": "CCCC(C(=O)Nc1cc(NC2CNC2)ccc1C)n1cccc2nc(SCc3ccc(F)cc3)nc1-2 (stereo not shown)", "target": "rep papain-like protease", "effect on": "enzyme activity", "action": "inhibitor", "measurement": "IC50", "result": "1.48 µM"}
{"SMILES": "C#CCN(C)CCCCCCOc1cccc(CN(C)c2c3c(nc4ccc(C)cc24)CCCC3)c1", "target": "MAOA", "effect on": "enzyme activity", "action": "inhibitor", "method": "fluorescence", "measurement": "IC50", "result": "4.87 µM"}
